Assay results reported in ChEMBL document CHEMBL4665634, “Inhibiting Aβ toxicity in Alzheimer's disease by a pyridine amine derivative” (Eur J Med Chem, 2019).
Activity calls are given as the source filed them. No cut-off for these calls is given here.

What was measured:
[1] = molecular target: T1, Amyloid-beta precursor protein (Homo sapiens, UniProt P05067); assay: Inhibition of amyloid beta (1 to 42)-induced paralysis in transgenic Caenorhabditis elegans GMC101 L3 expressing human amyloid beta (1 to 42) assessed as reduction in fluorescence intensity at 100 uM incubated for 2 days by fluorescence based confocal microscopic analysis relative to control; settings: time 2.0 day
In short: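 GMC101 L3 worms kept on compound plates (50, 100 µM) at 25 °C for 2 days, mounted on 2% agarose pads. GFP imaged by confocal microscopy at ex 488/em 500–530 nm and intensity quantified. Two experiments, 15 worms per group.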

[2] = molecular target: T1, Amyloid-beta precursor protein; assay: Inhibition of amyloid beta (1 to 42)-induced paralysis in transgenic Caenorhabditis elegans CL4176 L3 expressing human amyloid beta (1 to 42) assessed as reduction in fluorescence intensity at 50 to 200 uM incubated for 2 days by thiofavin-T based fluorescence microscopic analysis; settings: dose microM 50-200, time 2.0 day
In short: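 CL4176 L3 worms kept on compound plates (50, 100, 200 µM) at 25 °C for 2 days. Stained with ThT (10 µM) for 5 min, held 2 h on NGM without OP50, then mounted on 2% agarose pads. Fluorescence imaged at ex 488/em 500–530 nm, in triplicate with 15–20 worms per group.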

Caenorhabditis elegans [3] = assay: Reduction in less than 55 kDa amyloid beta species expression in Caenorhabditis elegans CL4176 at 50 uM after 48 hrs by Western blot analysis; assay type: functional
In short: (§1)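 CL4176 raised on plates with compound (50 µM) at 15 °C to L3, then kept at 25 °C for 2 days. Worms sonicated in 0.1 M phosphate buffer, 16 µg protein run on 12% SDS-PAGE and blotted to PVDF. Probed with 6E10 (1:1000) and HRP anti-mouse secondary, with β-actin as the loading control.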

Caenorhabditis elegans [4] = assay: Reduction in 12 kDa amyloid beta species expression in Caenorhabditis elegans CL4176 at 50 uM after 48 hrs by Western blot analysis; assay type: functional; in short: as §1
Caenorhabditis elegans [5] = assay: Reduction in 16 kDa amyloid beta species expression in Caenorhabditis elegans CL4176 at 50 uM after 48 hrs by Western blot analysis; assay type: functional; in short: as §1
Caenorhabditis elegans [6] = assay: Reduction in amy-1 mRNA expression in Caenorhabditis elegans CL4176 at 50 to 100 uM after 48 hrs by qRT-PCR analysis; assay type: functional; settings: dose microM 50-100, time 48.0 hrs
In short: (§2)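 CL4176 worms treated with compound at 25 °C for 48 h (50, 100 µM for amy-1). RNA extracted with Trizol, cDNA made, EvaGreen qRT-PCR run for 40 cycles (95 °C 5 s, 60 °C 5 s). Normalized to ama-1 by the 2^−ΔΔCt method. Three independent preparations, samples in triplicate.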

Caenorhabditis elegans [7] = assay: Antioxidant activity in Caenorhabditis elegans CL4176 assessed as effect on ROS production at 100 uM and 15 to 25 degreeC after 48 hrs by H2DCF-DA probe based fluorescence assay ( Rvb = 33.68 %); assay type: functional
Caenorhabditis elegans [8] = assay: Antioxidant activity in Caenorhabditis elegans CL4176 assessed as effect on juglone-induced ROS level by measuring relative fluorescence intensity at 50 uM and 15 to 25 degreeC after 48 hrs by H2DCF-DA probe based fluorescence assay ( Rvb = 74.23 %); assay type: functional
Caenorhabditis elegans [9] = assay: Antioxidant activity in Caenorhabditis elegans CL4176 assessed as effect on juglone-induced ROS level by measuring relative fluorescence intensity at 100 uM and 15 to 25 degreeC after 48 hrs by H2DCF-DA probe based fluorescence assay ( Rvb = 74.23 %); assay type: functional
Caenorhabditis elegans [10] = assay: Effect on sod-3 mRNA expression in Caenorhabditis elegans CL4176 at 50 uM by qRT-PCR analysis; assay type: functional
In short: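 CL4176 qRT-PCR of skn-1 or sod-3. RNA extracted with Trizol, EvaGreen qRT-PCR run for 40 cycles (95 °C 5 s, 60 °C 5 s). Normalized to ama-1 by the 2^−ΔΔCt method. Three independent RNA/cDNA preparations, run in triplicate.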

Caenorhabditis elegans [11] = assay: Upregulation of hsf-1 mRNA expression in Caenorhabditis elegans CL4176 at 50 uM by qRT-PCR analysis relative to control; assay type: functional; in short: as §2
Caenorhabditis elegans [12] = assay: Upregulation of hsp-16.2 mRNA expression in Caenorhabditis elegans CL4176 at 50 uM by qRT-PCR analysis relative to control; assay type: functional; in short: as §2
Caenorhabditis elegans [13] = assay: Upregulation of hsp-60 mRNA expression in Caenorhabditis elegans CL4176 at 50 uM by qRT-PCR analysis relative to control; assay type: functional; in short: as §2
Caenorhabditis elegans [14] = assay: Induction of HSP expression in Caenorhabditis elegans; assay type: functional
Caenorhabditis elegans [15] = assay: Inhibition of AChE in Caenorhabditis elegans CL4176 assessed as enzyme activity at 25 uM after 48 hrs by DTNB reagent based colorimetric analysis (reference value: 272.49 +/- 14.6 units/L)
In short: (§3)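 Transgenic CL4176 worms kept on NGM plates with compound (0, 25, 50, 100 µM) at 25 °C for 48 h. Lysates made by sonication in 0.1 M phosphate buffer pH 7.4 and centrifuged at 13000 rpm for 5 min. AChE activity in the supernatant was measured with a kit, read as absorbance at 412 nm, given in Units/L normalized to protein concentration, mean ± S.D.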

Caenorhabditis elegans [16] = assay: Inhibition of AChE in Caenorhabditis elegans CL4176 assessed as enzyme activity at 50 uM after 48 hrs by DTNB reagent based colorimetric analysis (reference value: 272.49 +/- 14.6 units/L); in short: as §3
Caenorhabditis elegans [17] = assay: Inhibition of AChE in Caenorhabditis elegans CL4176 assessed as enzyme activity at 100 uM after 48 hrs by DTNB reagent based colorimetric analysis (reference value: 272.49 +/- 14.6 units/L); in short: as §3
Caenorhabditis elegans [18] = assay: Effect on ace-1 mRNA expression in Caenorhabditis elegans CL4176; assay type: functional
Mus musculus [19] = assay: Cognitive enhancing effect in APP/PS1 double mutant-transgenic C57BL/6 mouse model assessed as effect on escape latency time at 1 mg/kg, iv measured on day 5 by Morris water maze test (reference value: 50.08 +/- 17.95 sec); assay type: functional; settings: time 5 day
Mus musculus [20] = assay: Cognitive enhancing effect in APP/PS1 double mutant-transgenic C57BL/6 mouse model assessed as time spent on target quadrant at 1 mg/kg, iv measured on day 6 by Morris water maze test (reference value: 11.77 +/- 5.28 sec); assay type: functional; settings: time 6 day
Mus musculus [21] = assay: Cognitive enhancing effect in APP/PS1 double mutant-transgenic C57BL/6 mouse model assessed as increase in number of hidden escape platform crossings at 1 mg/kg, iv; assay type: functional, organism-based
Caenorhabditis elegans [22] = assay: Reduction in Amyloid-beta deposits in transgenic Caenorhabditis elegans CL4176 using anti-Abeta 6E10/rhodamine-phalloidin at 50 to 100 uM after 48 hrs by immunostaining; assay type: functional; settings: dose microM 50-100, time 48.0 hrs
In short: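 CL4176 L3 worms kept on compound plates (50, 100 µM) at 25 °C for 2 days. Fixed in 4% paraformaldehyde and permeabilized with 1% Triton X-100. Stained with 6E10 plus Alexa Fluor 488 secondary and rhodamine-phalloidin (1:4000). Confocal imaging at ex 488/em 500–530 nm and ex 543/em 565–605 nm.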

Caenorhabditis elegans [23] = assay: Protection against oligomycin-induced mitochondrial stress in Caenorhabditis elegans CL4176 assessed as effect oxygen consumption rate at 100 uM after 48 hrs by seahorse XFe24 analyser based assay

T1 sequence (P05067 whole entry): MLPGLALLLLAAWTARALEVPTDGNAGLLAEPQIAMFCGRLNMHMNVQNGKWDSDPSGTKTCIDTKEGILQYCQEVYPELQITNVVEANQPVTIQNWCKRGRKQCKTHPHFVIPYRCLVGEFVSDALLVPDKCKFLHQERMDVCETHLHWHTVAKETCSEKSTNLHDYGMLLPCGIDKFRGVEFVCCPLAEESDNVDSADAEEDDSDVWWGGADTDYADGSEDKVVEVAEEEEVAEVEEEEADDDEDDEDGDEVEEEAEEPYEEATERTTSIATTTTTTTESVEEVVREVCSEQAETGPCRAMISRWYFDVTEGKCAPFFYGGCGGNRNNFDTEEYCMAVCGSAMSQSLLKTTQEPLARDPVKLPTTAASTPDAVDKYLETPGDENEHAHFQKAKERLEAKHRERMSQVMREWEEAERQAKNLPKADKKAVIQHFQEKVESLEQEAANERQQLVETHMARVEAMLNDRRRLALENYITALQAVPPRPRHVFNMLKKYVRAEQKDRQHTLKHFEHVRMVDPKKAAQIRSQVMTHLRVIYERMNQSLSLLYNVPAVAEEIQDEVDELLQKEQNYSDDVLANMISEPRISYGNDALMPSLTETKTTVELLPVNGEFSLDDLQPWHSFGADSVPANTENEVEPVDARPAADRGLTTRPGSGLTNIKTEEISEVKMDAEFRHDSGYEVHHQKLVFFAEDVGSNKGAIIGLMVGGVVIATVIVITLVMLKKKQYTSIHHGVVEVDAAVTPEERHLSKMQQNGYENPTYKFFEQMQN

SMILES: Oc1cc(CN(Cc2ccccn2)Cc2ccccn2)cc(C[P+](c2ccccc2)(c2ccccc2)c2ccccc2)c1.[Br-]
- inhibition [1]: 20%
- inhibition [2]: Active
- Activity (Caenorhabditis elegans [3]): Active
- Activity (Caenorhabditis elegans [4]): Active
- Activity (Caenorhabditis elegans [5]): Active
- Activity (Caenorhabditis elegans [6]): Active
- Activity (Caenorhabditis elegans [7]): 21.72%
- Activity (Caenorhabditis elegans [8]): 48.97%
- Activity (Caenorhabditis elegans [9]): 28.14%
- Activity (Caenorhabditis elegans [10]): inactive
- fold change (FC) (Caenorhabditis elegans [11]): 1.55
- fold change (FC) (Caenorhabditis elegans [12]): 2.15
- fold change (FC) (Caenorhabditis elegans [13]): 1.59
- Activity (Caenorhabditis elegans [14]): Active
- Activity (Caenorhabditis elegans [15]): 248 U/L
- Activity (Caenorhabditis elegans [16]): 166 U/L
- Activity (Caenorhabditis elegans [17]): 135 U/L
- Activity (Caenorhabditis elegans [18]): inactive
- Time (Mus musculus [19]): 34.25 s
- Time (Mus musculus [20]): 17.2 s
- Activity (Mus musculus [21]): Active
- Activity (Caenorhabditis elegans [22]): Active
- Activity (Caenorhabditis elegans [23]): Active
